Laboratory results published in ChEMBL document CHEMBL1772984, “Inhibitor selectivity of a new class of oseltamivir analogs against viral neuraminidase over human neuraminidase enzymes” (Bioorg Med Chem, 2011).
pIC50, pKi: −log10 of the molar value. Calls of active or inactive are those of the source. The calls are words filed in the database; no cut-off is given here.

How the values were obtained:
[1] = biological target: T1, Sialidase-4 (Homo sapiens, UniProt Q8WWR8); assay: (§1) Inhibition of human NEU4 using 4MU-NA as substrate after 1 hr by fluorescence assay
T1 sequence (Q8WWR8 whole entry): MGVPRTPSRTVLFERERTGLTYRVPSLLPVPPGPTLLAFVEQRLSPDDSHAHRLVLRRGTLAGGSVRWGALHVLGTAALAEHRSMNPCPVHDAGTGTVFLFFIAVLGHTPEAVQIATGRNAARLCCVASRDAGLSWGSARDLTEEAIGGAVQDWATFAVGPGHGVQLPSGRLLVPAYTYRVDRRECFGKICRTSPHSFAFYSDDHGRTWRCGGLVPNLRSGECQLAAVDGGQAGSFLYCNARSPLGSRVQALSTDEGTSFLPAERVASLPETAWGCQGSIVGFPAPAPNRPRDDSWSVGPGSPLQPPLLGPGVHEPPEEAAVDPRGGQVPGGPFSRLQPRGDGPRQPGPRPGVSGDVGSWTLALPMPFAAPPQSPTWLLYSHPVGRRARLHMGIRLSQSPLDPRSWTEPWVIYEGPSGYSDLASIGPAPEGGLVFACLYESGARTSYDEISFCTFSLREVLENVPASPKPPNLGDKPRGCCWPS
Summary of the method: (§2)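 Recombinant human NEU4 was used as a GST fusion, expressed in E. coli BL21(DE3) pLysS and glutathione-agarose purified. Enzyme (0.1 mg/mL before mixing) was preincubated 30 min at 37 °C with inhibitor (eight serial-dilution concentrations, five replicates). 4MU-NA was added from a 1 mM stock in 0.1 M sodium acetate pH 4.5 for 1 h.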

[2] = biological target: T2, Sialidase-3 (Homo sapiens, UniProt Q9UQ49); assay: (§3) Inhibition of human NEU3 using 4MU-NA as substrate after 1 hr by fluorescence assay
T2 sequence (Q9UQ49 whole entry): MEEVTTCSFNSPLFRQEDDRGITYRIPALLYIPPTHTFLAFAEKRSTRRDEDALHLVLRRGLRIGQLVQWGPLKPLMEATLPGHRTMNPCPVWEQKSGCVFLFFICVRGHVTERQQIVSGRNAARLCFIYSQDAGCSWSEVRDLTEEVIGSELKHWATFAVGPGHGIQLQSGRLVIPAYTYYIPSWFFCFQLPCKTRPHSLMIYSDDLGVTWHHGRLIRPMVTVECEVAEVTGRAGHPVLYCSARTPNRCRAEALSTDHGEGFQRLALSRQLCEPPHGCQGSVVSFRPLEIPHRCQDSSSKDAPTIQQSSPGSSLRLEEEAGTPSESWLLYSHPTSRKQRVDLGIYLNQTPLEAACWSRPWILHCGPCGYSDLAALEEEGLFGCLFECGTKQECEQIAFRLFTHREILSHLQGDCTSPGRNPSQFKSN
Summary of the method: (§4)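 Recombinant human NEU3 was used as an N-terminal MBP fusion, expressed in E. coli. Enzyme (0.1 mg/mL before mixing) was preincubated with inhibitor (eight serial-dilution concentrations, five replicates) for 30 min at 37 °C. 4MU-NA was then added from a 1 mM stock in 0.1 M sodium acetate pH 5.0 and incubated 1 h.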

[3] = biological target: T3, Sialidase-4 (Homo sapiens) (UniProt Q8WWR8); assay: as §1; summary of the method: as §2
T3 sequence (whole entry): T1 sequence (Q8WWR8 whole entry)

[4] = biological target: T4, Sialidase-3 (Homo sapiens) (UniProt Q9UQ49); assay: as §3; summary of the method: as §4
T4 sequence (whole entry): T2 sequence (Q9UQ49 whole entry)

[5] = Inhibition of viral Neuraminidase

Compound | pIC50 [1] | pIC50 [2] | inhibition [3] | inhibition [4] | pKi [5]
CCC(CC)O[C@@H]1CC(C(=O)O)=C[C@H](n2cc([C@]3(O)CC[C@H]4[C@@H]5CCc6cc(O)ccc6[C@H]5CC[C@@]43C)nn2)[C@H]1NC(C)=O | 3.10 | 3.46 | – | – | –
CC(=O)N[C@H]1[C@H]([C@H](O)[C@H](O)CO)OC(C(=O)O)=C[C@@H]1O [NEU5AC2EN] | – | 4.52 | – | – | –
CCC(CC)O[C@@H]1CC(C(=O)O)C=C(n2cc(C(C)(C)O)nn2)[C@H]1NC(C)=O (some centres undefined) | < 3.00 | – | inactive | – | –
CCC(CC)O[C@@H]1CC(C(=O)O)=C[C@H](n2cc(C(C)(C)O)nn2)[C@H]1NC(C)=O | < 3.00 | < 3.00 | inactive | inactive | –
CCC(CC)O[C@@H]1CC(C(=O)O)=C[C@H](N)[C@H]1NC(C)=O | < 3.00 | < 3.00 | – | – | –
CCC(CC)O[C@@H]1CC(C(=O)O)=C[C@H](n2cc(C(O)CC)nn2)[C@H]1NC(C)=O (some centres undefined) | – | – | – | – | 7.14
CCC(CC)O[C@@H]1CC(C(=O)O)=C[C@H](n2cc(CCc3ccccc3)nn2)[C@H]1NC(C)=O | – | – | inactive | inactive | –
